From ChEMBL document CHEMBL1147748, “Overlapping, nonidentical binding sites of different classes of nonpeptide antagonists for the human gonadotropin-releasing hormone receptor” (J Med Chem, 2006)

Experiments:
[1] = target: Gonadotropin-releasing hormone receptor (Homo sapiens, UniProt P30968, Y290L); assay: Displacement of [125I]-His5, D-Tyr6]GnRH from mutant GnRHR, GnRHR Y290L
[2] = target: Gonadotropin-releasing hormone receptor (Homo sapiens, UniProt P30968, D293K); assay: Displacement of [125I]-His5, D-Tyr6]GnRH from mutant GnRHR, GnRHR D293K
Chain of Gonadotropin-releasing hormone receptor (Homo sapiens, UniProt P30968, D293K) (P30968 whole entry D293K): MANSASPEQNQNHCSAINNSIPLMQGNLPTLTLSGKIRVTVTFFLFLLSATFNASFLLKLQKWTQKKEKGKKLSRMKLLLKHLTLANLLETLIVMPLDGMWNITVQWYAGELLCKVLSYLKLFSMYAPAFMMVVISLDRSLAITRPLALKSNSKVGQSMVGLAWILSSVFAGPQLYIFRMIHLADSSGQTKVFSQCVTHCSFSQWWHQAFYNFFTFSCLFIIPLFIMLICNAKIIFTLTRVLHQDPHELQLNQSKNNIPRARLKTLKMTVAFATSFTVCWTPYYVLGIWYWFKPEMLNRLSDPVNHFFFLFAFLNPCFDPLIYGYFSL
Procedure, shortened: (§1)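 Human GnRH-R (wild type or site-directed point mutant) was transiently expressed in COS-7 cells by electroporation, with cells cultured 36-48 h before membranes were prepared. Membranes (5-20 µg per point) were incubated 2 h at room temperature with 0.3 nM tracer and varying competitor in HEPES pH 7.5, 150 mM NaCl, 0.1% BSA, then filtered and counted.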

[3] = target: Gonadotropin-releasing hormone receptor (Homo sapiens, UniProt P30968, E295K); assay: Displacement of [125I]-His5, D-Tyr6]GnRH from mutant GnRHR, GnRHR E295K; procedure, shortened: as §1
Chain of Gonadotropin-releasing hormone receptor (Homo sapiens, UniProt P30968, E295K) (P30968 whole entry E295K): as the sequence (P30968 whole entry D293K) above, with K293D, E295K counted along it

[4] = target: Gonadotropin-releasing hormone receptor (Homo sapiens, UniProt P30968, L300A); assay: Displacement of [125I]-His5, D-Tyr6]GnRH from mutant GnRHR, GnRHR L300A; procedure, shortened: as §1
Chain of Gonadotropin-releasing hormone receptor (Homo sapiens, UniProt P30968, L300A) (P30968 whole entry L300A): as the sequence (P30968 whole entry D293K) above, with K293D, L300A counted along it

[5] = target: Gonadotropin-releasing hormone receptor (Homo sapiens, UniProt P30968, D302Q); assay: Displacement of [125I]-His5, D-Tyr6]GnRH from mutant GnRHR, GnRHR D302Q; procedure, shortened: as §1
[6] = target: Gonadotropin-releasing hormone receptor (Homo sapiens, UniProt P30968, N305A); assay: Displacement of [125I]-His5, D-Tyr6]GnRH from mutant GnRHR, GnRHR N305A; procedure, shortened: as §1
[7] = target: Gonadotropin-releasing hormone receptor (Homo sapiens, UniProt P30968, H306A); assay: Displacement of [125I]-His5, D-Tyr6]GnRH from mutant GnRHR, GnRHR H306A; procedure, shortened: as §1
Chain of Gonadotropin-releasing hormone receptor (Homo sapiens, UniProt P30968, H306A) (P30968 whole entry H306A): as the sequence (P30968 whole entry D293K) above, with K293D, H306A counted along it

[8] = target: Gonadotropin-releasing hormone receptor (Homo sapiens, UniProt P30968, H306K); assay: Displacement of [125I]-His5, D-Tyr6]GnRH from mutant GnRHR, GnRHR H306K; procedure, shortened: as §1
[9] = target: Gonadotropin-releasing hormone receptor (Homo sapiens, UniProt P30968, F309L); assay: Displacement of [125I]-His5, D-Tyr6]GnRH from mutant GnRHR, GnRHR F309L; procedure, shortened: as §1
Chain of Gonadotropin-releasing hormone receptor (Homo sapiens, UniProt P30968, F309L) (P30968 whole entry F309L): as the sequence (P30968 whole entry D293K) above, with K293D, F309L counted along it

[10] = target: Gonadotropin-releasing hormone receptor (Homo sapiens, UniProt P30968, W280F); assay: Displacement of [125I]-His5, D-Tyr6]GnRH from mutant GnRHR, GnRHR W280F
[11] = target: Gonadotropin-releasing hormone receptor (Homo sapiens, UniProt P30968, Y284L); assay: Displacement of [125I]-His5, D-Tyr6]GnRH from mutant GnRHR, GnRHR Y284L
[12] = target: Gonadotropin-releasing hormone receptor (Homo sapiens, UniProt P30968, M24T); assay: Displacement of [125I]-His5, D-Tyr6]GnRH from mutant GnRHR, GnRHR M24T; procedure, shortened: as §1
[13] = target: Gonadotropin-releasing hormone receptor (Homo sapiens, UniProt P30968, N27A); assay: Displacement of [125I]-His5, D-Tyr6]GnRH from mutant GnRHR, GnRHR N27A; procedure, shortened: as §1
Chain of Gonadotropin-releasing hormone receptor (Homo sapiens, UniProt P30968, N27A) (P30968 whole entry N27A): as the sequence (P30968 whole entry D293K) above, with N27A, K293D counted along it

[14] = target: Gonadotropin-releasing hormone receptor (Homo sapiens, UniProt P30968, K115Q); assay: Displacement of [125I]-His5, D-Tyr6]GnRH from mutant GnRHR, GnRHR K115Q; procedure, shortened: as §1
[15] = target: Gonadotropin-releasing hormone receptor (Homo sapiens, UniProt P30968, S118N); assay: Displacement of [125I]-His5, D-Tyr6]GnRH from mutant GnRHR, GnRHR S118N
[16] = target: Gonadotropin-releasing hormone receptor (Homo sapiens, UniProt P30968, S124A); assay: Displacement of [125I]-His5, D-Tyr6]GnRH from mutant GnRHR, GnRHR S124A
[17] = target: Gonadotropin-releasing hormone receptor (Homo sapiens, UniProt P30968, S168A); assay: Displacement of [125I]-His5, D-Tyr6]GnRH from mutant GnRHR, GnRHR S168A
Chain of Gonadotropin-releasing hormone receptor (Homo sapiens, UniProt P30968, S168A) (P30968 whole entry S168A): as the sequence (P30968 whole entry D293K) above, with S168A, K293D counted along it

[18] = target: Gonadotropin-releasing hormone receptor (Homo sapiens, UniProt P30968, S168I); assay: Displacement of [125I]-His5, D-Tyr6]GnRH from mutant GnRHR, GnRHR S168I
[19] = target: Gonadotropin-releasing hormone receptor (Homo sapiens, UniProt P30968, H182E); assay: Displacement of [125I]-His5, D-Tyr6]GnRH from mutant GnRHR, GnRHR H182E; procedure, shortened: as §1
Chain of Gonadotropin-releasing hormone receptor (Homo sapiens, UniProt P30968, H182E) (P30968 whole entry H182E): as the sequence (P30968 whole entry D293K) above, with H182E, K293D counted along it

[20] = target: Gonadotropin-releasing hormone receptor (Homo sapiens, UniProt P30968, Q189E); assay: Displacement of [125I]-His5, D-Tyr6]GnRH from mutant GnRHR, GnRHR Q189E; procedure, shortened: as §1
Chain of Gonadotropin-releasing hormone receptor (Homo sapiens, UniProt P30968, Q189E) (P30968 whole entry Q189E): as the sequence (P30968 whole entry D293K) above, with Q189E, K293D counted along it

[21] = target: Gonadotropin-releasing hormone receptor (Homo sapiens, UniProt P30968, T190K); assay: Displacement of [125I]-His5, D-Tyr6]GnRH from mutant GnRHR, GnRHR T190K
Chain of Gonadotropin-releasing hormone receptor (Homo sapiens, UniProt P30968, T190K) (P30968 whole entry T190K): as the sequence (P30968 whole entry D293K) above, with T190K, K293D counted along it

[22] = target: Gonadotropin-releasing hormone receptor (Homo sapiens, UniProt P30968, S203K); assay: Displacement of [125I]-His5, D-Tyr6]GnRH from mutant GnRHR, GnRHR S203K
[23] = target: Gonadotropin-releasing hormone receptor (Homo sapiens, UniProt P30968, S203P); assay: Displacement of [125I]-His5, D-Tyr6]GnRH from mutant GnRHR, GnRHR S203P
[24] = target: Gonadotropin-releasing hormone receptor (Homo sapiens, UniProt P30968, S203Q); assay: Displacement of [125I]-His5, D-Tyr6]GnRH from mutant GnRHR, GnRHR S203Q
Chain of Gonadotropin-releasing hormone receptor (Homo sapiens, UniProt P30968, S203Q) (P30968 whole entry S203Q): as the sequence (P30968 whole entry D293K) above, with S203Q, K293D counted along it

[25] = target: Gonadotropin-releasing hormone receptor (Homo sapiens, UniProt P30968, N27E); assay: Displacement of [125I]-His5, D-Tyr6]GnRH from mutant GnRHR, GnRHR N27E; procedure, shortened: as §1
Chain of Gonadotropin-releasing hormone receptor (Homo sapiens, UniProt P30968, N27E) (P30968 whole entry N27E): as the sequence (P30968 whole entry D293K) above, with N27E, K293D counted along it

[26] = target: Gonadotropin-releasing hormone receptor (Homo sapiens, UniProt P30968, T51A); assay: Displacement of [125I]-His5, D-Tyr6]GnRH from mutant GnRHR, GnRHR T51A
[27] = target: Gonadotropin-releasing hormone receptor (Homo sapiens, UniProt P30968, E111A); assay: Displacement of [125I]-His5, D-Tyr6]GnRH from mutant GnRHR, GnRHR E111A; procedure, shortened: as §1
Chain of Gonadotropin-releasing hormone receptor (Homo sapiens, UniProt P30968, E111A) (P30968 whole entry E111A): as the sequence (P30968 whole entry D293K) above, with E111A, K293D counted along it

[28] = target: Gonadotropin-releasing hormone receptor (Homo sapiens, UniProt P30968, E111K); assay: Displacement of [125I]-His5, D-Tyr6]GnRH from mutant GnRHR, GnRHR E111K; procedure, shortened: as §1
[29] = target: Gonadotropin-releasing hormone receptor (Homo sapiens, UniProt P30968, E111Q); assay: Displacement of [125I]-His5, D-Tyr6]GnRH from mutant GnRHR, GnRHR E111Q; procedure, shortened: as §1
[30] = target: Gonadotropin-releasing hormone receptor (Homo sapiens, UniProt P30968, L112A); assay: Displacement of [125I]-His5, D-Tyr6]GnRH from mutant GnRHR, GnRHR L112A; procedure, shortened: as §1
Chain of Gonadotropin-releasing hormone receptor (Homo sapiens, UniProt P30968, L112A) (P30968 whole entry L112A): as the sequence (P30968 whole entry D293K) above, with L112A, K293D counted along it

| IC50 [1] | IC50 [2] | IC50 [3] | IC50 [4] | IC50 [5] | IC50 [6] | IC50 [7] | IC50 [8] | IC50 [9] | IC50 [10] | IC50 [11] | IC50 [12] | IC50 [13] | IC50 [14] | IC50 [15] | IC50 [16] | IC50 [17] | IC50 [18] | IC50 [19] | IC50 [20] | Compound | also measured |
| --- | --- | --- | --- | --- | --- | --- | --- | --- | --- | --- | --- | --- | --- | --- | --- | --- | --- | --- | --- | --- | --- |
| 202 nM | 56.1 nM | 9.6 nM | 87.9 nM | 20.6 nM | 3.7 nM | 23.3 nM | 101 nM | 60.1 nM | 139 nM | 277 nM | 57.1 nM | 8.8 nM | 27 nM | 63.7 nM | 21.3 nM | 8.9 nM | 15.2 nM | 7.6 nM | 15.7 nM | COc1c(C)cc(-c2[nH]c3ccc(C(C)(C)C(=O)N(CC(C)C)CC(C)C)cc3c2[C@H](C)CNCCc2ccccc2)cc1C | IC50 [21]: 19.8 nM; IC50 [22]: 14.6 nM; IC50 [23]: 41.4 nM; IC50 [24]: 15.7 nM; IC50 [25]: 10.8 nM; IC50 [26]: 15.8 nM; IC50 [27]: 5.4 nM; IC50 [28]: 13.6 nM; IC50 [29]: 11.5 nM; IC50 [30]: 22.4 nM |
| 951 nM | 4.8 nM | 3.1 nM | 18.2 nM | 26.5 nM | 12.7 nM | 50.6 nM | 66.2 nM | 37.7 nM | 10.3 nM | 186 nM | 4.9 nM | 5.8 nM | 8.2 nM | 1.1 nM | 3.9 nM | 4 nM | 3.8 nM | 3.6 nM | 16.7 nM | CC(C)C[C@H](NC(=O)[C@@H](Cc1ccc(O)cc1)NC(=O)[C@H](Cc1c[nH]cn1)NC(=O)[C@H](CO)NC(=O)[C@H](Cc1c[nH]c2ccccc12)NC(=O)[C@H](Cc1c[nH]cn1)NC(=O)[C@@H]1CCC(=O)N1)C(=O)N[C@@H](CCCN=C(N)N)C(=O)N1CCC[C@H]1C(=O)NCC(N)=O | IC50 [21]: 3.7 nM; IC50 [22]: 3.1 nM; IC50 [23]: 5.4 nM; IC50 [24]: 2.9 nM; IC50 [25]: 3.8 nM; IC50 [26]: 3.1 nM; IC50 [27]: 4.6 nM; IC50 [28]: 10.5 nM; IC50 [29]: 3.3 nM; IC50 [30]: 2.5 nM |
